Experimental data taken from ChEMBL document CHEMBL3792366, “Role of disulfide linkage in action of bis(dialkylaminethiocarbonyl)disulfides as potent double-Edged microbicidal spermicide: Design, synthesis and biology” (Eur J Med Chem, 2016).
In brackets after ≈: the same amount, converted by molar mass. Activity calls are given as the source filed them. The rule behind the calls is not given here.

Key:
[1] = test system: Trichomonas vaginalis; experiment: Antitrichomonas activity against metronidazole-resistant trophozoite stage of Trichomonas vaginalis ATCC 50143 assessed as cell viability under anaerobic condition after 48 hrs by trypan blue exclusion assay; format: functional; settings: ATCC 50143, 48 h
Procedure, shortened: (§1)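 Log-phase T. vaginalis grown in TYM with 10% FCS, vitamin mix and penicillin/streptomycin at 37 °C. Compounds were made as 100 µg/mL DMSO stocks and serially diluted in TYM down to 0.1 µg/mL; DMSO/TYM served as vehicle. Parasites were incubated anaerobically at 37 °C, and viability was checked by trypan blue exclusion from 3 to 48 h. MIC = lowest concentration killing all cells by 48 h; each test was repeated three times.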

[2] = test system: Candida albicans; experiment: Antifungal activity against Candida albicans after 48 hrs by broth microdilution method; format: functional
Procedure, shortened: (§2)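 NCCLS broth microdilution in RPMI 1640 buffered with MOPS; starting inoculum 1–5 × 10^3 CFU/mL; plates incubated at 35 °C; MIC read after 48 h.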

[3] = test system: Trichomonas vaginalis; experiment: Potency index, ratio of metronidazole MIC to compound MIC for metronidazole-resistant trophozoite stage of Trichomonas vaginalis ATCC 50143; format: functional
[4] = Toxicity in Lactobacillus jensenii ATCC 25258 after 72 hrs
[5] = Selectivity index, ratio of IC50 for Lactobacillus jensenii ATCC 25258 to MIC for trophozoite stage of Trichomonas vaginalis clinical isolate
[6] = Spermicidal activity in human sperms assessed as motility measured within 30 secs by phase contrast microscopy; format: functional, Sperm
Procedure, shortened: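 Liquefied human semen (0.05 mL) was added to 0.25 mL test solution and vortexed 10 s at low speed. Motile sperm were scored visually under phase contrast in five fields within 30 s; assays in triplicate; MEC = minimum effective concentration.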

[7] = Selectivity index, ratio of IC50 for Lactobacillus jensenii ATCC 25258 to MIC for metronidazole resistant trophozoite stage of Trichomonas vaginalis ATCC 50143
[8] = test system: Trichophyton mentagrophytes; experiment: Antifungal activity against Trichophyton mentagrophytes after 48 hrs by broth microdilution method; format: functional; procedure, shortened: as §2
[9] = test system: HeLa; experiment: Cytotoxicity against human HeLa cells after 5 hrs by lactate dehydrogenase release assay; format: cell-based
Procedure, shortened: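 HeLa cells were seeded at 2×10^4/well in triplicate and grown 24 h at 37 °C in 5% CO2. The DMEM was then replaced with medium holding serially diluted compound, and plates were incubated 5 h. LDH release in the supernatant was measured colorimetrically at 490 nm, and IC50 was derived from it.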

[10] = test system: Sporothrix schenckii; experiment: Antifungal activity against Sporothrix schenckii after 48 hrs by broth microdilution method; format: functional; procedure, shortened: as §2
[11] = test system: Cryptococcus neoformans; experiment: Antifungal activity against Cryptococcus neoformans after 48 hrs by broth microdilution method; format: functional; procedure, shortened: as §2
[12] = test system: Trichomonas vaginalis; experiment: Antitrichomonas activity against trophozoite stage of Trichomonas vaginalis clinical isolate assessed as cell viability under anaerobic condition after 48 hrs by trypan blue exclusion assay; format: functional; procedure, shortened: as §1
[13] = test system: Candida parapsilosis; experiment: Antifungal activity against Candida parapsilosis ATCC 22019 after 48 hrs by broth microdilution method; format: functional; settings: Lodderomyces parapsilosis, ATCC 22019, 48 h; procedure, shortened: as §2
[14] = test system: Trichomonas vaginalis; experiment: Selectivity ratio of MIC for metronidazole-resistant trophozoite stage of Trichomonas vaginalis ATCC 50143 to MIC for metronidazole-susceptible trophozoite stage of Trichomonas vaginalis; format: functional
[15] = test system: Oryctolagus cuniculus; experiment: In vivo spermicidal activity in Belgian rabbit assessed as decrease in pregnancy rate at 20 mg via intravaginal instillation measured 30 to 34 days post gestation period; format: functional
Procedure, shortened: (§3)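 Young adult female Belgian rabbits. Compound was blended into K-Y Jelly, with plain jelly for controls. Two mL of jelly was instilled 10–12 cm deep into the vagina by catheter, with the animal supine.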

[16] = test system: Oryctolagus cuniculus; experiment: In vivo spermicidal activity in Belgian rabbit assessed as decrease in pregnancy rate at 15 mg via intravaginal instillation measured 30 to 34 days post gestation period; format: functional; procedure, shortened: as §3
[17] = test system: Oryctolagus cuniculus; experiment: In vivo spermicidal activity in Belgian rabbit assessed as decrease in pregnancy rate at 10 mg via intravaginal instillation measured 30 to 34 days post gestation period; format: functional; procedure, shortened: as §3
[18] = test system: Oryctolagus cuniculus; experiment: In vivo spermicidal activity in Belgian rabbit assessed as decrease in litter size at 15 mg via intravaginal instillation measured 30 to 34 days post gestation period; format: functional; design: scale not given: the % may be the effect or the level left; procedure, shortened: as §3
[19] = test system: Oryctolagus cuniculus; experiment: In vivo spermicidal activity in Belgian rabbit assessed as decrease in pregnancy rate administered via intravaginal instillation measured 30 to 34 days post gestation period; format: functional, organism-based; procedure, shortened: as §3
[20] = test system: Oryctolagus cuniculus; experiment: In vivo spermicidal activity in Belgian rabbit assessed as decrease in litter size at 20 mg via intravaginal instillation measured 30 to 34 days post gestation period; format: functional; design: scale not given: the % may be the effect or the level left; procedure, shortened: as §3
[21] = test system: Oryctolagus cuniculus; experiment: In vivo spermicidal activity in Belgian rabbit assessed as decrease in litter size at 10 mg via intravaginal instillation measured 30 to 34 days post gestation period; format: functional; design: scale not given: the % may be the effect or the level left; procedure, shortened: as §3
[22] = test system: Sperm; experiment: Spermicidal activity in human sperm assessed as decrease in free thiol levels in sperm membrane at MEC after 15 mins by mBBr dye based fluorescence microscopy; format: functional, cell membranes
Procedure, shortened: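 Semen (0.5 mL) was incubated with 2.5 mL of compound at MEC, or saline, for 15 min at room temperature. Sperm were pelleted at 700×g, washed in PBS and labelled with 0.5 mM (final) mBBr for 15 min in the dark. After washing, cells were imaged by epifluorescence (UV1A filter) at equal exposure times.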

[23] = test system: Oryctolagus cuniculus; experiment: In vivo spermicidal activity in Belgian rabbit assessed as decrease in pregnancy rate at 50 mg via intravaginal instillation measured 30 to 34 days post gestation period; format: functional; procedure, shortened: as §3
[24] = test system: Trichomonas vaginalis; experiment: Antitrichomonas activity against metronidazole-susceptible Trichomonas vaginalis in sc dosed mouse assessed as spleen weight at 5 ug administered daily measured after 7 days (reference value: 0.59 g); format: functional
[25] = test system: Trichomonas vaginalis; experiment: Antitrichomonas activity against metronidazole-susceptible Trichomonas vaginalis in sc dosed mouse assessed as pustule formation at 5 ug administered daily measured after 5 days (reference value: 109 mm'2); format: functional
[26] = test system: Oryctolagus cuniculus; experiment: In vivo spermicidal activity in Belgian rabbit assessed as decrease in litter size at 25 mg via intravaginal instillation measured 30 to 34 days post gestation period; format: functional; design: scale not given: the % may be the effect or the level left; procedure, shortened: as §3
[27] = test system: Oryctolagus cuniculus; experiment: In vivo spermicidal activity in Belgian rabbit assessed as decrease in litter size at 50 mg via intravaginal instillation measured 30 to 34 days post gestation period; format: functional; design: scale not given: the % may be the effect or the level left; procedure, shortened: as §3
[28] = test system: Oryctolagus cuniculus; experiment: In vivo spermicidal activity in Belgian rabbit assessed as decrease in pregnancy rate at 25 mg via intravaginal instillation measured 30 to 34 days post gestation period; format: functional; procedure, shortened: as §3
[29] = test system: Trichomonas vaginalis; experiment: Antitrichomonas activity against metronidazole-susceptible Trichomonas vaginalis in sc dosed mouse assessed as pustule formation at 5 ug administered daily measured after 7 days (reference value: 190 mm'2); format: functional
[30] = test system: Trichomonas vaginalis; experiment: Antitrichomonas activity against Trichomonas vaginalis assessed as reduction in free thiol levels in parasite membrane at MIC after 24 hrs by fluorescence microscopy; format: functional, organism-based

| SMILES | MIC [1] [µM] | MIC [2] [µM] | Ratio [3] | IC50 [4] [µM] | Selectivity Index [5] | MEC [6] [%] | Selectivity Index [7] | MIC [8] [µM] | IC50 [9] [µM] | MIC [10] [µM] | MIC [11] [µM] | MIC [12] [µM] | MIC [13] [µM] | Activity [24] [g] | Activity [25] [mm2] | Activity [29] [mm2] | other results |
| --- | --- | --- | --- | --- | --- | --- | --- | --- | --- | --- | --- | --- | --- | --- | --- | --- | --- |
| S=C(SSC(=S)N1CCN(CCN2CCOCC2)CC1)N1CCN(CCN2CCOCC2)CC1 | 45.5 (≈ 25 µg/mL) | > 91 | 2 | 6480 | 7 | 0.005 | 3 | 91 (≈ 49.9 µg/mL) | 169 | 91 (≈ 49.9 µg/mL) | > 91 | 22.7 (≈ 12.5 µg/mL) | > 91 | – | – | – | – |
| CN(Cc1ccccc1)C(=S)SSC(=S)N(C)Cc1ccccc1 | 31.8 (≈ 12.5 µg/mL) | 31.8 (≈ 12.5 µg/mL) | 4 | – | – | >1 | – | 63.6 (≈ 25 µg/mL) | – | 31.8 (≈ 12.5 µg/mL) | 7.9 (≈ 3.1 µg/mL) | 7.9 (≈ 3.1 µg/mL) | > 127 | – | – | – | Selectivity ratio [14]: 4 |
| C=CCN1CCN(C(=S)SSC(=S)N2CCN(CC=C)CC2)CC1 | 62 (≈ 25 µg/mL) | 62 (≈ 25 µg/mL) | 2 | 3610 | 86 | 0.001 | 21 | 124 (≈ 49.9 µg/mL) | 1340 | > 124 | > 124 | 15.5 (≈ 6.24 µg/mL) | 124 (≈ 49.9 µg/mL) | – | – | – | – |
| CCCCN1CCN(C(=S)SSC(=S)N2CCN(CCCC)CC2)CC1 | 28.7 (≈ 12.5 µg/mL) | 57.4 (≈ 25 µg/mL) | 4 | 832 | 25 | 0.001 | 12 | 114 (≈ 49.6 µg/mL) | 359 | 114 (≈ 49.6 µg/mL) | 114 (≈ 49.6 µg/mL) | 14.3 (≈ 6.22 µg/mL) | 57.4 (≈ 25 µg/mL) | – | – | – | Efficacy [15]: 50%; Efficacy [16]: 62.5%; Efficacy [17]: 37.5%; Activity [18]: 74%; Activity [19]: Dose-dependent effect; Activity [20]: 76%; Activity [21]: 67%; Activity [22]: Active |
| N#CCCCN1CCN(C(=S)SSC(=S)N2CCN(CCCC#N)CC2)CC1 | 6.8 (≈ 3.11 µg/mL) | > 109 | 16 | 6110 | 368 | 0.001 | 368 | 109 (≈ 49.8 µg/mL) | 2510 | 109 (≈ 49.8 µg/mL) | > 109 | 6.8 (≈ 3.11 µg/mL) | > 109 | 0.3 | 15 | 5.75 | Efficacy [23]: 100%; Activity [26]: 100%; Activity [27]: 100%; Efficacy [28]: 100%; Activity [30]: Active; Efficacy [17]: 85.7%; Activity [19]: Dose-dependent effect; Activity [21]: 90% |
| CN(C)C(=S)SSC(=S)N(C)C [THIRAM] | 12.9 (≈ 3.1 µg/mL) | 6.5 (≈ 1.56 µg/mL) | 16 | 8390 | 188 | 0.01 | 188 | 6.5 (≈ 1.56 µg/mL) | 2430 | 51.8 (≈ 12.5 µg/mL) | 3.2 (≈ 0.769 µg/mL) | 12.9 (≈ 3.1 µg/mL) | 51.8 (≈ 12.5 µg/mL) | 0.3 | 15 | 4.45 | Activity [30]: Active |
| S=C(SCCN1CCCC1)N1CCN(C(=S)SSC(=S)N2CCN(C(=S)SCCN3CCCC3)CC2)CC1 | > 149 | 74.7 (≈ 50 µg/mL) | – | 6080 | 58 | 0.002 | > 18 | 74.7 (≈ 50 µg/mL) | 2740 | 74.7 (≈ 50 µg/mL) | 74.7 (≈ 50 µg/mL) | 46.7 (≈ 31.2 µg/mL) | 74.7 (≈ 50 µg/mL) | – | – | – | – |
| Cc1ncc([N+](=O)[O-])n1CCO [METRONIDAZOLE] | 292 (≈ 50 µg/mL) | – | – | – | – | – | – | – | – | – | – | 11.6 (≈ 1.99 µg/mL) | – | 0.5 | 15 | 7.59 | Selectivity ratio [14]: 25 |
